Screening data from PubChem.
SIAE inh = human SIAE inhibitors, primary screen, biochemical, fluorescence polarization, FP-Rh probe, 1536-well HTS; Sialate O-acetylesterase (Homo sapiens), Q9HAT2; inhibition, % at 9.66 µM; SIAE FP-Rh probe binding; actives 0.69% (n = 370,000); AID 1053197, 2014;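 active = inhibition above a cutoff: mean of compounds within the control limits plus 3 SD of those, cut at about 17% in these data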;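 also: 0% = plate median of compound wells and 100% = probe without SIAE protein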
TCR CD3 inh = inhibitors of human TCR-CD3 interaction, primary screen, biochemical, fluorescence, TAMRA-labeled TCR probe | T-cell receptor (TCR) | inhibition, % at 9.4 µM | actives 0.37% (n = 360,000);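 also: recombinant mutant TCR 2C K166C tagged with TAMRA read by polarization; 0% = receptor in buffer alone and 100% = receptor with positive control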
PRMT1 inh = PRMT1 methyltransferase inhibitors, primary screen, biochemical, fluorescence polarization | Protein arginine N-methyltransferase 1 (Homo sapiens), Q99873 | recombinant PRMT1, activity-based probe fluorescence polarization | inhibition, % at 2.79 µM | actives 1.3% (n = 370,000) | AID 652257, 2013;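 active = inhibition above about 21% made by adding two undisclosed values, limit read from the data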
Target sequence (Q99873 whole entry, looked up): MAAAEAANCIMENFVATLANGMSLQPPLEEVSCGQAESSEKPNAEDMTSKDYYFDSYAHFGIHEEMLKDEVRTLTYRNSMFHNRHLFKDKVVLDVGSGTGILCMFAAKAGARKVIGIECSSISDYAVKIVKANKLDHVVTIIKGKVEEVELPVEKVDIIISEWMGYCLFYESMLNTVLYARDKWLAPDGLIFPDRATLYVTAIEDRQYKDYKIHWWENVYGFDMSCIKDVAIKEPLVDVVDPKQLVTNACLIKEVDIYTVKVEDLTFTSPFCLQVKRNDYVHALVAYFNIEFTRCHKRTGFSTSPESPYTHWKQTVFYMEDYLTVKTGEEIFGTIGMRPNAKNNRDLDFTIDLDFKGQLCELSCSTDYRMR
HTRA1 inh = HTRA1 serine protease inhibitors, primary screen, biochemical, fluorescence polarization, HTS; AID 504803, 2011; Q92743; inhibition, % at 5.96 µM; recombinant HTRA1, FP-rhodamine activity-based probe; actives 0.5% (n = 340,000); in the data active = inhibition above about 36%;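 also: 0% = enzyme with DMSO and 100% = wells lacking enzyme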
mABHD4 FP = ABHD4 inhibitors, primary screen, biochemical, fluorescence polarization, mouse | (Lyso)-N-acylphosphatidylethanolamine lipase (Mus musculus), Q8VD66 | purified mABHD4, FP-Rh probe fluorescence polarization | inhibition, % at 8.92 µM | actives 0.54% (n = 370,000) | AID 720543, 2013;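 active = inhibition exceeding the mean over every tested compound plus 3 SD, cut at about 30% in these data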;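 also: 0% = plate median of compound wells and 100% = S159A mutant with DMSO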
Target sequence (Q8VD66 whole entry, looked up): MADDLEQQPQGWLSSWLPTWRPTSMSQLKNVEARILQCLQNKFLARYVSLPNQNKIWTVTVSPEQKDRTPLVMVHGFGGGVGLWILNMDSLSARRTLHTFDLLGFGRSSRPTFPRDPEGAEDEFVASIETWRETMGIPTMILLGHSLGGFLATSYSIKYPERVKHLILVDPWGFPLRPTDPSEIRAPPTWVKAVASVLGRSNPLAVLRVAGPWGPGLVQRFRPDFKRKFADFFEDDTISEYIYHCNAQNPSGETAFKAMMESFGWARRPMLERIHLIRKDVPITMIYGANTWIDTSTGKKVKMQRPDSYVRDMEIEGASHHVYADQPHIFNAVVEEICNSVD
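Assay system: Wild-type mouse ABHD4 protein | Medium: HEPES pH 7.0 buffer, 150 mM NaCl, 0.01% Pluronic F-127 | Incubation: Enzyme–compound pre-incubation 45 min, then probe 60 min, both 25 °C | Technique: Fluorescence polarization with parallel and perpendicular emission, 525/598 nm | Evaluation: % inhibition of FP-Rh probe binding versus controls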
HTRA1 conf = HTRA1 protease inhibitors, retest, confirmation, biochemical, fluorescence polarization; actives 66% (n = 1,600); shares compounds with HTRA1 inh; AID 540248, 2011; recombinant HTRA1, FP-rhodamine activity-based probe; inhibition, % at 5.96 µM;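 active = mean inhibition over three repeats above a set limit taken from the earlier primary screen, cut at about 37% in these data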;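 also: 0% = HTRA1 with DMSO and 100% = wells lacking HTRA1; inhibitors block probe binding so polarization drops and inhibition rises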
BSA TAMRA ctr = compounds interfering with TAMRA-BSA probe, counter-screen for TCR-CD3 interaction inhibitor project, biochemical, fluorescence, TAMRA-labeled BSA; TAMRA-labeled BSA probe fluorescence counterscreen; inhibition, % at 9.4 µM; shares compounds with TCR CD3 inh; actives 10% (n = 1,200); AID 652035, 2013; in the data active = inhibition above about 23%;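 also: 0% = buffer low control and 100% = reference high control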
TCR-CD3 inh conf = TCR-CD3 interaction inhibitors, retest, confirmation, biochemical, fluorescence, TAMRA-labeled TCR probe; shares compounds with TCR CD3 inh; actives 48% (n = 1,200); inhibition, % at 9.4 µM; TAMRA-labeled TCR probe fluorescence binding assay; AID 652036, 2013
An asterisk follows results filed as active; · = no result shown. Compounds with a hit are over-represented: about 2.6% of the library has one in this group of screens. Rule as the data show it, unless noted: active = inhibition above about 19%; inactive = the rest.

SMILES | SIAE inh | TCR CD3 inh | PRMT1 inh | HTRA1 inh | mABHD4 FP | HTRA1 conf | BSA TAMRA ctr | TCR-CD3 inh conf
COC(=O)[C@]12C[C@H](CC(=O)NCC34CC5CC(CC(C5)C3)C4)C(=O)N(Cc3cccc4ccccc34)C1=C[C@H](C(C)(C)C)O[C@@H]2C | 3 | · | 2 | · | 1 | · | · | ·
COC(=O)C1CN(Cc2ccc(C)cc2)CCS(=O)(=O)N1Cc1cn(Cc2ccc(C)cc2)nn1 (stereo not given) | 9 | · | 0 | · | -3 | · | · | ·
C[C@H]1CCCN1c1ccc2c(c1)O[C@H]1CCN(C1)S2(=O)=O | 0 | · | 3 | · | 17 | · | · | ·
Cc1c(C(=O)NNC(=O)c2ccccc2O)oc2ccc(Br)cc12 | -10 | 39* | 1 | 41* | -8 | 69* | -14 | 24*
Cc1cc(/C=N/n2c(COc3ccccc3)nc3ccccc3c2=O)c(O)c([N+](=O)[O-])c1 | 24* | 39* | 7 | 41* | 16 | 54* | 35* | 56*
O=c1cc(-c2ccc(O)c(O)c2)oc2cc(O)cc(O)c12 | 3 | 25* | 4 | 50* | 26 | 67* | -17 | 21*
COc1ccc(N(C)S(=O)(=O)c2ccc(Cl)c(C(=O)NNC(=O)c3ccccc3O)c2)cc1 | 13 | 26* | -3 | 42* | 1 | 32 | 3 | 18
CCOc1cccc(CNc2ccc(O)cc2)c1OCc1ccc(Cl)cc1Cl | 32* | 27* | 15 | 60* | 66* | 29 | 3 | 0
O=C(C=Cc1ccccc1O)c1ccccc1O | -8 | -1 | 0 | -14 | -19 | · | · | ·
Cc1nnsc1C(=O)N/N=C/c1ccc2ccccc2c1O | 6 | 41* | 15 | 41* | 5 | 55* | -23 | 29*
S=c1[nH]nc(-c2ccccc2)n1/N=C/C=C/c1ccco1 | 9 | 5 | 10 | 13 | 27 | · | · | ·
CN1C2=N[C@@H](c3ccc(Br)cc3)CC(=O)N2/C(=C\c2ccccc2)[C@@H]1c1ccccc1 | -1 | · | 8 | · | -6 | · | · | ·
Oc1c(CN2CCN(c3ccccc3)CC2)cc(Br)c2cccnc12 | 6 | 6 | 0 | 56* | 15 | 44* | · | ·
Cc1[nH]c(=O)nc(SCc2cccc(Cl)c2)c1C#N | -8 | -5 | 1 | -29 | -23 | · | · | ·
Cc1ccc(C)c(N=Nc2ccc(O)c3ncccc23)c1 | 11 | 0 | 2 | 52* | 9 | 66* | · | ·
O=C(CSc1nc2ccccc2s1)N1CCOCC1 | 2 | 6 | 2 | 161* | 3 | -2 | · | ·
Cc1ccc(CNC(=O)c2cn(C3CCCCC3)c(=O)c3c2c2ccccc2n3C)o1 | 1 | 4 | -1 | -20 | -6 | · | · | ·
COc1ccc(-c2cnnc(N/N=C/c3ccc(O)c(O)c3)n2)cc1 | 5 | 49* | 6 | 60* | 21 | 78* | -21 | 44*
CCOC(=O)c1ccc2c(c1)N(C)C(=O)c1ccccc1S2 | · | · | · | -7 | · | · | · | ·
Cc1ccc2c(C)cc[n+](CCCS(=O)(=O)[O-])c2c1 | 5 | -6 | -2 | 3 | -4 | · | · | ·
Oc1ccccc1NCC(O)Cn1ccc2ccccc21 (stereo not given) | 10 | 0 | 8 | 54* | 27 | 21 | · | ·
COc1cc(/C=C2\CC/C(=C\c3cc(OC)c(O)c(OC)c3)C2=O)cc(OC)c1O | -43 | 38* | 27* | 46* | 20 | 55* | -26 | 41*
O=C(NNC(=O)c1ccccc1O)c1ccc(Cl)c(S(=O)(=O)N2CCc3ccccc32)c1 | -1 | 28* | 2 | 50* | -26 | 50* | -6 | 16
CCN(CC)c1ccc(C=Nc2ccc(N(C)C)cc2)c(O)c1 | 3 | 2 | 25* | 38* | 26 | -15 | · | ·
Nc1cccc(Nc2nc(OC(C(F)(F)F)C(F)(F)F)nc(OC(C(F)(F)F)C(F)(F)F)n2)c1 | 0 | -1 | 7 | 38* | -15 | 12 | · | ·
SMILES | SIAE inh | TCR CD3 inh | PRMT1 inh | HTRA1 inh | mABHD4 FP | HTRA1 conf | BSA TAMRA ctr | TCR-CD3 inh conf
Cn1c(=O)[nH]c(=O)c2c1nc(SCCN1CCCCC1)n2Cc1ccccc1 | 4 | 4 | -5 | 0 | 6 | · | · | ·
CCN(C[C@H]1[C@@H](c2ccc(C3=CCCC3)cc2)[C@H](CO)N1C(=O)c1cccnc1)S(=O)(=O)c1ccccc1[N+](=O)[O-] | 2 | · | -4 | · | 2 | · | · | ·
Oc1ccccc1N=Nc1ccccc1O | 17 | 19* | 4 | 66* | 20 | 59* | -6 | 5
O=C(CCN1C(=O)/C(=C\c2ccccc2)SC1=S)NNC(=O)c1ccccc1O | -1 | 40* | 6 | 56* | 8 | 54* | -6 | 36*
CCc1csc(N2[C@H](CN(CCOC)S(=O)(=O)c3ccccc3[N+](=O)[O-])[C@H](c3ccccc3)[C@@H]2CO)n1 | 2 | · | 2 | · | 5 | · | · | ·
O=C1/C(=C\c2ccc(-c3ccccc3Cl)o2)SC(=S)N1CC1CCCO1 (stereo not given) | 4 | -3 | 7 | 0 | -1 | · | · | ·
N#Cc1ccc(S(=O)(=O)N2CCCc3nc(-c4ccc(Br)cc4)ccc32)cc1 | -4 | 0 | -2 | · | 2 | · | · | ·
Cc1ccc(CN2CCCCC(NC(=O)c3ccc(C)cc3)C2=O)cc1 (stereo not given) | 3 | · | 3 | · | 2 | · | · | ·
Cc1ccc2nc(-c3ccc(O)c(O)c3)cn2c1 | 12 | 54* | 2 | 45* | 14 | 74* | -3 | 28*
CN1c2ccsc2/C(=N/NC(=O)c2c(F)cccc2F)CS1(=O)=O | -4 | -6 | 1 | 6 | -12 | · | · | ·
O=C1OC(/C(=C\Nc2ccc(F)cc2F)[N+](=O)[O-])c2ccccc21 (stereo not given) | 2 | 3 | 12 | 2 | 1 | · | · | ·
O=C(c1ccc2ncsc2c1)N1CCCC(C(F)(F)F)C1 (stereo not given) | 2 | -9 | 19 | 2 | -14 | · | · | ·
O=C(CCCn1c(SCC(=O)c2ccc(O)c(O)c2)nc2ccccc2c1=O)NCC1CCCO1 (stereo not given) | 8 | 21* | 7 | 38* | 16 | 36* | -16 | 40*
O=C(NC1CCCCN(Cc2ccc(Cl)cc2)C1=O)c1ccc(COc2ccccc2)cc1 (stereo not given) | 3 | · | -1 | · | -2 | · | · | ·
CN1C(=O)c2cc(NC(=O)Nc3ccccc3)ccc2OC[C@H]2O[C@@H](CC(=O)NC3CCC3)CC[C@@H]21 | -2 | · | 7 | · | 12 | · | · | ·
COc1cccc2c1C(=O)c1c(O)c3c(c(O)c1C2=O)C[C@@](O)(C(=O)CO)C[C@@H]3O[C@H]1C[C@H](N)[C@H](O)[C@H](C)O1 | 39* | 137* | 129* | 63* | 52* | 67* | 157* | 127*
Cc1ccc(NC(=O)CSCC(=O)Nc2cc(C(F)(F)F)ccc2N2CCOCC2)cc1 | · | · | · | -15 | · | · | · | ·
